ChEMBL document CHEMBL1143553, “Muscarinic allosteric enhancers of ligand binding: pivotal pharmacophoric elements in hexamethonio-type agents” (J Med Chem, 2005)
Each block holds one molecule with its values, some of them ahead of it.

Assays:
Assay type in all cases: tissue-based
[1] = target: T1, Muscarinic acetylcholine receptor M2 (Sus scrofa) (UniProt P06199); test: Inhibition of [3H]NMS dissociation from muscarinic acetylcholine receptor M2 of pig heart ventricle homogenates; n=6
T1 sequence (whole entry): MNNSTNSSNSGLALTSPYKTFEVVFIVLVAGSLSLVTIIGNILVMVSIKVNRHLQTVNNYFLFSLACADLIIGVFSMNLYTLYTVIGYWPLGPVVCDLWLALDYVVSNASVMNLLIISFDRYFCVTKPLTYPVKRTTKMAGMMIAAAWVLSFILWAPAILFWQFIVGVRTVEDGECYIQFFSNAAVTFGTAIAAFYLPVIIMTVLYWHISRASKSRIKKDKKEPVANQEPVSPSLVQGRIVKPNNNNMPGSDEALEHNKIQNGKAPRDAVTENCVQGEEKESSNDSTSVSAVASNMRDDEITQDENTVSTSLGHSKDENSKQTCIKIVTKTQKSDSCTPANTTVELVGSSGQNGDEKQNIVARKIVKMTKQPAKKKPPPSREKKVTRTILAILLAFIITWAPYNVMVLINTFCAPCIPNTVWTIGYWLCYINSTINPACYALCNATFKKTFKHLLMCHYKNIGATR
Summary of the method: (§1)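 Two-point kinetic dissociation assay in porcine heart homogenates (M2) at 37 °C, 3 mM MgHPO4/50 mM Tris-HCl, pH 7.3. Membranes were preincubated 30 min with 0.2 nM [3H]NMS. Dissociation was started by 1 µM atropine alone or plus test compound, and specific binding measured at t = 0 and 10. Apparent k-1 relative to control was plotted against log concentration and fitted by four-parameter logistic (slope unity) for EC50,diss.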

[2] = target: T1, Muscarinic acetylcholine receptor M2 (Sus scrofa); test: Affinity for muscarinic acetylcholine receptor M2 of pig heart ventricle homogenates; n=4
Summary of the method: (§2)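 Pig heart ventricle homogenate (M2) equilibrium binding at 37 °C in 3 mM MgHPO4/50 mM Tris-HCl, pH 7.3. Increasing concentrations of test compound were incubated with membranes and 0.2 nM [3H]NMS. Incubation time for equilibrium in presence of allosteric agent was computed from dissociation kinetics. Nonspecific binding was defined with 1 µM atropine. Bound and free were separated by vacuum filtration, with scintillation counting.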

[3] = target: T1, Muscarinic acetylcholine receptor M2 (Sus scrofa); test: Cooperativity for muscarinic acetylcholine receptor M2 of pig heart ventricle homogenates; n=4; summary of the method: as §2
[4] = target: T1, Muscarinic acetylcholine receptor M2 (Sus scrofa); test: Cooperativity for muscarinic acetylcholine receptor M2 of pig heart ventricle homogenates; n=8; summary of the method: as §2
[5] = target: T1, Muscarinic acetylcholine receptor M2 (Sus scrofa); test: Inhibition of [3H]NMS dissociation from muscarinic acetylcholine receptor M2 of pig heart ventricle homogenates; n=11; summary of the method: as §1
[6] = target: T1, Muscarinic acetylcholine receptor M2 (Sus scrofa); test: Affinity for muscarinic acetylcholine receptor M2 of pig heart ventricle homogenates; n=8; summary of the method: as §2
[7] = target: T1, Muscarinic acetylcholine receptor M2 (Sus scrofa); test: Cooperativity for muscarinic acetylcholine receptor M2 of pig heart ventricle homogenates; n=5; summary of the method: as §2
[8] = target: T1, Muscarinic acetylcholine receptor M2 (Sus scrofa); test: Inhibition of [3H]NMS dissociation from muscarinic acetylcholine receptor M2 of pig heart ventricle homogenates; n=5; summary of the method: as §1
[9] = target: T1, Muscarinic acetylcholine receptor M2 (Sus scrofa); test: Affinity for muscarinic acetylcholine receptor M2 of pig heart ventricle homogenates; n=5; summary of the method: as §2
[10] = target: T1, Muscarinic acetylcholine receptor M2 (Sus scrofa); test: Cooperativity against muscarinic acetylcholine receptor M2 of pig heart ventricle homogenates; n=; summary of the method: as §2
[11] = target: T1, Muscarinic acetylcholine receptor M2 (Sus scrofa); test: Inhibition of [3H]NMS dissociation from muscarinic acetylcholine receptor M2 of pig heart ventricle homogenates; n=3; summary of the method: as §1
[12] = target: T1, Muscarinic acetylcholine receptor M2 (Sus scrofa); test: Affinity for muscarinic acetylcholine receptor M2 of pig heart ventricle homogenates; n=3; summary of the method: as §2

pEC50 diss [1]: 6.94 | pKA [2]: 7.24 | p alpha [3]: -0.2
Compound: C[N+](C)(CCCCCC[N+](C)(C)CCCN1C(=O)c2cccc3cccc(c23)C1=O)CCCN1C(=O)c2ccccc2C1=O

p alpha [4]: 0.37 | pEC50 diss [5]: 8.36 | pKA [6]: 8.29
Compound: CC(C)(CN1C(=O)c2cccc3cccc(c23)C1=O)C[N+](C)(C)CCCCCC[N+](C)(C)CCCN1C(=O)c2ccccc2C1=O

p alpha [7]: 0.56 | pEC50 diss [8]: 7.73 | pKA [9]: 7.41
Compound: CC(C)(CN1C(=O)c2ccccc2C1=O)C[N+](C)(C)CCCCCC[N+](C)(C)CC(C)(C)CN1C(=O)c2cccc3cccc(c23)C1=O

p alpha [10]: -0.01 | pEC50 diss [11]: 7.28 | pKA [12]: 7.28
Compound: CC(C)(CN1C(=O)c2ccccc2C1=O)C[N+](C)(C)CCCCCC[N+](C)(C)CCCN1C(=O)c2cccc3cccc(c23)C1=O
